Source: PubChem BioAssay AID493180 (Broad Institute, 2011)
Where “and” joins values, the source holds several entries; their conditions need not be identical. Identical values can stand only once. Calls of active or inactive are those of the source.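 Rule for the calls: active = fitted curve reaching 40% activation at or below the top valid tested dose; inactive = the rest, or activity counter to the expected direction.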

System: not listed separately
Assay: HRE-driven luciferase induction, U2OS – cell-based, luminescence, dry powder, set 3, dose response (AID 493180)
Conditions: U2OS HRE-luciferase reporter, luminescence, HIF pathway activation; at 38 µM (top of the series)
Summary of the method: (§1)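 Assay system – human osteosarcoma U2OS cells with stable 3xHRE-driven luciferase reporter · Amount – 6,000 U2OS reporter cells per well · Compound – 8 concentrations, 3-fold dilution steps · Detection – luciferase luminescence measured with Steady-Glo reagent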
For O=C(NC1CCc2ccccc2C1)c1cc(-c2ccccc2)on1 (stereo not drawn), the activation was -0.627% (inactive).
In the case of CC1CN(Cc2ccc(O)c3ncccc23)CC(C)O1 (stereo not drawn), the activation is reported as 2.27% (inactive).
For Cc1cccc(NC(=O)c2cc(-c3ccccc3)on2)n1, the activation was 1.4% (inactive).
With O=C(Nc1cnc2ccccc2c1)c1cc(-c2ccccc2)on1 the activation was 0.049% (inactive).
With N#CC1(c2ccccc2)CCN(Cc2ccc(O)c3ncccc23)CC1 the activation was 6.8% (inactive).
For Cc1ccc(NC(=O)c2cc(-c3ccccc3)on2)cn1, the activation was 1.37% (inactive).
With CN(C)CCNC(=O)c1cc(-c2ccccc2)on1 the activation was 1.68% (inactive).
In the case of Cc1cccc(CNC(=O)c2cc(-c3ccccc3)on2)c1, the activation is reported as -1.13% (inactive).
With CN1CCN(C(=O)c2cc(-c3ccccc3)on2)CC1 the activation was -0.645% (inactive).
In the case of O=C(c1cc(-c2ccccc2)on1)N1CCN(c2ccncc2)CC1, the activation is reported as -1.02% (inactive).
For O=C(c1cc(-c2ccccc2)on1)N1CCC(N2CCCC2)CC1, the activation was 0.044% (inactive).
In the case of Cc1ccc(CNC(=O)c2cc(-c3ccccc3)on2)cc1, the activation is reported as -0.867% (inactive).
In the case of O=C(Nc1ncc(-c2ccccc2)o1)c1cc(-c2ccccc2)on1, the activation is reported as -0.837% (inactive).
In the case of Cn1c(-c2ccccc2)cnc1NC(=O)c1cc(-c2ccccc2)on1, the activation is reported as 0.636% (inactive).
For O=C(Nc1ncc2ccccc2n1)c1cc(-c2ccccc2)on1, the activation was 2.48% (inactive).
With CC(C)(C)CCNC(=O)c1cc(-c2ccccc2)on1 the activation was 19.3% (inactive).
With O=C(Nc1nnc(-c2ccccc2)s1)c1cc(-c2ccccc2)on1 the activation was 0.329% (inactive).
In the case of Cc1ccccc1CNC(=O)c1cc(-c2ccccc2)on1, the activation is reported as 1.28% (inactive).
With Oc1ccc(CNC2CCc3ccccc32)c2cccnc12 (stereo not drawn) the activation was 11.5% (inactive).
With O=C(NCC1CCCCC1)c1cc(-c2ccccc2)on1 the activation was 3.45% (inactive).
With O=C(NCc1ccccc1)c1cc(-c2ccccc2)on1 the activation was 0.892% (inactive).
For Cn1c(NC(=O)c2cc(-c3ccccc3)on2)nc2ccccc21, the activation was 0.384% (inactive).
For O=C(NC1Cc2ccccc2C1)c1cc(-c2ccccc2)on1, the activation was 2.88% (inactive).
For Oc1ccc(CN2CCC(Cc3ccccc3)CC2)c2cccnc12, the activation was 22.2% (inactive).
With Oc1ccc(CN2CCc3ccccc3C2)c2cccnc12 the activation was 1.34% (inactive).

System: U2OS HRE-luciferase reporter, luminescence, HIF pathway activation
Assay: as above
Conditions: not given
Summary of the method: as §1
With O=C(c1cc(-c2ccccc2)on1)N1CCc2cccnc21 the AC40 was > 4.6 µM (inactive).
With O=C(NCCCN1CCOCC1)c1cc(-c2ccccc2)on1 the AC40 was > 38 µM (inactive).
Compound O=C(NCCCCO)c1cc(-c2ccccc2)on1 has an AC40 of 12 µM.
For O=C(c1cc(-c2ccccc2)on1)N1CCC(N2CCOCC2)CC1, the AC40 was > 4.6 µM (inactive).
With O=C(NCCN1CCOCC1)c1cc(-c2ccccc2)on1 the AC40 was > 38 µM (inactive).
For c1ccc(-c2cccc(CNc3nc(-c4ccccn4)nnc3-c3ccccc3)c2)cc1, the AC40 was 1 µM.
Compound c1ccc(-c2nnc(-c3ccccn3)nc2N2CCN(c3ccncc3)CC2)cc1 has an AC40 of 4.63 µM.
With CC(Nc1nc(-c2ccccn2)nnc1-c1ccccc1)c1ccccc1 (stereo not drawn) the AC40 was 1.94 µM.
In the case of c1ccc(-c2nnc(-c3ccccn3)nc2NCC2CCOCC2)cc1, the AC40 is reported as 22.8 µM.
For c1ccc(-c2nnc(-c3ccccn3)nc2Nc2cnc3ccccc3n2)cc1, the AC40 was 7.45 µM.
With O=C(Nc1nc2ccccc2s1)c1cc(-c2ccccc2)on1 the AC40 was > 1.5 µM (inactive).
With Cc1ccc(Nc2nc(-c3ccccn3)nnc2-c2ccccc2)cn1 the AC40 was 13.6 µM.
Work on Cc1cccc(Nc2nc(-c3ccccn3)nnc2-c2ccccc2)n1 yielded an AC40 of 14.2 µM.
In the case of c1ccc(-c2cnc(Nc3nc(-c4ccccn4)nnc3-c3ccccc3)s2)cc1, the AC40 is reported as > 4.6 µM (inactive).
For C=CCNc1nc(-c2ccccn2)nnc1-c1ccccc1, the AC40 was 7.74 µM.
Work on c1ccc(-c2nnc(-c3ccccn3)nc2NCc2cccnc2)cc1 yielded an AC40 of 16.3 µM.
For CCCCNC(=O)c1cc(-c2ccccc2)on1, the AC40 was > 38 µM (inactive).
Clc1cccc(CNc2nc(-c3ccccn3)nnc2-c2ccccc2)c1 showed an AC40 of 2.21 µM.
With O=C(NCCN1CCCCC1)c1cc(-c2ccccc2)on1 the AC40 was 2.5 µM.
For c1ccc(-c2nnc(-c3ccccn3)nc2NCC2CC2)cc1, the AC40 was 7.63 µM.
Compound c1ccc(-c2nnc(-c3ccccn3)nc2NCc2ccccn2)cc1 has an AC40 of 22 µM.
c1ccc(-c2nnc(-c3ccccn3)nc2N2CCC(C3CCCCC3)C2)cc1 (stereo not drawn) showed an AC40 of 1.5 µM.
For c1ccc(-c2nnc(-c3ccccn3)nc2N2CCC(c3ccccc3)C2)cc1 (stereo not drawn), the AC40 was 2.54 µM.
In the case of O=C(Nc1ccc2ccccc2n1)c1cc(-c2ccccc2)on1, the AC40 is reported as > 4.6 µM (inactive).
Compound Cc1ccc(CNc2nc(-c3ccccn3)nnc2-c2ccccc2)cc1C has an AC40 of 2.12 µM.
With C[C@@H](Nc1nc(-c2ccccn2)nnc1-c1ccccc1)c1ccccc1 the AC40 was 5.22 µM.
Work on Cn1c(-c2ccccc2)cnc1Nc1nc(-c2ccccn2)nnc1-c1ccccc1 yielded an AC40 of 5.83 µM.
For O=C(Nc1cn2ccccc2n1)c1cc(-c2ccccc2)on1, the AC40 was > 4.6 µM (inactive).
Oc1ccc(CN2CCC3CCCCC3C2)c2cccnc12 (stereo not drawn) showed an AC40 of 34.8 µM.
Work on CN(C)c1nc(-c2ccccn2)nnc1-c1ccccc1 yielded an AC40 of 12.9 µM.
In the case of CC(C)(C)CCNc1nc(-c2ccccn2)nnc1-c1ccccc1, the AC40 is reported as 3.2 µM and 1.8 µM.
In the case of C[C@@H](Nc1nc(-c2ccccn2)nnc1-c1ccccc1)C1CCCCC1, the AC40 is reported as 5.21 µM.
O=C(NCCCn1ccnc1)c1cc(-c2ccccc2)on1 showed an AC40 of 28.9 µM.
In the case of c1ccc(-c2ccc(CNc3nc(-c4ccccn4)nnc3-c3ccccc3)cc2)cc1, the AC40 is reported as 1.09 µM.
For COc1ccccc1N1CCN(Cc2ccc(O)c3ncccc23)CC1, the AC40 was > 38 µM (inactive).
COc1cccc(CNc2nc(-c3ccccn3)nnc2-c2ccccc2)c1 gave an AC40 of 2.83 µM.
With Cc1ccccc1CNc1nc(-c2ccccn2)nnc1-c1ccccc1 the AC40 was 5.58 µM.
Work on c1ccc(-c2nnc(-c3ccccn3)nc2Nc2nc3ccccc3s2)cc1 yielded an AC40 of 5.89 µM.
In the case of OCC1CCN(c2nc(-c3ccccn3)nnc2-c2ccccc2)CC1, the AC40 is reported as 21.1 µM.
Cc1ccc(CNc2nc(-c3ccccn3)nnc2-c2ccccc2)cc1 showed an AC40 of 3.58 µM.
For O=C(NCCCO)c1cc(-c2ccccc2)on1, the AC40 was > 38 µM (inactive).
c1ccc(-c2nnc(-c3ccccn3)nc2NCCCN2CCOCC2)cc1 showed an AC40 of 7.33 µM.
For CC(C)(C)OC(=O)N1CCN(Cc2ccc(O)c3ncccc23)CC1, the AC40 was > 4.6 µM (inactive).
Compound c1ccc(-c2nnc(Nc3nc(-c4ccccn4)nnc3-c3ccccc3)s2)cc1 has an AC40 of 25.3 µM.
c1ccc(-c2nnc(-c3ccccn3)nc2NCC2CCCCC2)cc1 showed an AC40 of 3.5 µM.
COc1ccc(CNc2nc(-c3ccccn3)nnc2-c2ccccc2)cc1 gave an AC40 of 3.7 µM.
With O=C(Nc1nc(-c2ccccc2)cs1)c1cc(-c2ccccc2)on1 the AC40 was > 4.6 µM (inactive).
c1ccc(-c2nnc(-c3ccccn3)nc2N2CCC(N3CCOCC3)CC2)cc1 gave an AC40 of 7.47 µM.
c1ccc(CCNc2nc(-c3ccccn3)nnc2-c2ccccc2)cc1 gave an AC40 of 2.69 µM.
Compound c1ccc(CNc2nc(-c3ccccn3)nnc2-c2ccccc2)cc1 has an AC40 of 5.63 µM.
Compound Cc1cccc(CNc2nc(-c3ccccn3)nnc2-c2ccccc2)c1 has an AC40 of 4.5 µM.
In the case of OCC1CCN(Cc2ccc(O)c3ncccc23)CC1, the AC40 is reported as > 4.6 µM (inactive).
With c1ccc(-c2nnc(-c3ccccn3)nc2NCCN2CCOCC2)cc1 the AC40 was 15.3 µM.
Work on O=C(NCC1CC1)c1cc(-c2ccccc2)on1 yielded an AC40 of 31 µM.
Compound C[C@H](Nc1nc(-c2ccccn2)nnc1-c1ccccc1)C1CCCCC1 has an AC40 of 2.59 µM.
OCCCNc1nc(-c2ccccn2)nnc1-c1ccccc1 gave an AC40 of 22.2 µM.
Compound c1ccc(-c2csc(Nc3nc(-c4ccccn4)nnc3-c3ccccc3)n2)cc1 has an AC40 of 1.39 µM.
In the case of Oc1ccc(CNC2Cc3ccccc3C2)c2cccnc12, the AC40 is reported as > 38 µM (inactive).
With c1ccc(-c2nnc(-c3ccccn3)nc2NCCc2ccccn2)cc1 the AC40 was 12.5 µM.
In the case of CN1CCN(c2nc(-c3ccccn3)nnc2-c2ccccc2)CC1, the AC40 is reported as 21.7 µM.
With O=C(c1cc(-c2ccccc2)on1)N1CCC(CO)CC1 the AC40 was > 4.6 µM (inactive).
For Oc1ccc(CN2CCc3ccccc3C2)c2cccnc12, the AC40 was 14.1 µM.
With CC(C)(C)c1ccc(CNc2nc(-c3ccccn3)nnc2-c2ccccc2)cc1 the AC40 was 2.15 µM.
